# Assay results as given in ChEMBL document CHEMBL1156768, “The structure-activity relationship of the antimalarial ozonide arterolane (OZ277)” (J Med Chem, 2010).
# Test system: not listed separately
# Experiment: Half life in Sprague-Dawley rat at 2.5 to 3.5 mg/kg, iv
# Assay type: ADME, organism-based
# Design: dose 2.5-3.5 mg/kg, route intravenous
# Details: in vivo
# Outline: (§1)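 Rats received an IV infusion over 5-10 min through a jugular cannula at 2.5-3.5 mg/kg, in DMSO/aqueous buffer or propylene glycol/ethanol/water. Oral gavage used aqueous suspensions in HPMC or CMC with 0.4% Tween 80 and 0.5% benzyl alcohol. Carotid blood was sampled, and plasma was acetonitrile-precipitated and measured by LC/MS against plasma calibration standards. Values are averages of 2-3 determinations.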
row,SMILES,half-life
1,CC(C)(N)CNC(=O)CC[C@H]1CC[C@]2(CC1)OO[C@]1(O2)C2CC3CC(C2)CC1C3.Cc1ccc(S(=O)(=O)O)cc1,1 h
2,CC(C)(N)CNC(=O)C[C@H]1CC[C@@]2(CC1)OO[C@@]1(O2)C2CC3CC(C2)CC1C3.Cc1ccc(S(=O)(=O)O)cc1,0.617 h
3,O=C(C[C@H]1CC[C@]2(CC1)OO[C@]1(O2)C2CC3CC(C2)CC1C3)N1CCC(O)CC1,11 h

# Test system: not listed separately
# Experiment: Volume of distribution in Sprague-Dawley rat at 2.5 to 3.5 mg/kg, iv
# Assay type: ADME, organism-based
# Design: dose 2.5-3.5 mg/kg, route intravenous
# Details: in vivo
# Outline: as §1
row,SMILES,Vd
1,CC(C)(N)CNC(=O)CC[C@H]1CC[C@]2(CC1)OO[C@]1(O2)C2CC3CC(C2)CC1C3.Cc1ccc(S(=O)(=O)O)cc1,12 L/kg
2,CC(C)(N)CNC(=O)C[C@H]1CC[C@@]2(CC1)OO[C@@]1(O2)C2CC3CC(C2)CC1C3.Cc1ccc(S(=O)(=O)O)cc1,16 L/kg
3,O=C(C[C@H]1CC[C@]2(CC1)OO[C@]1(O2)C2CC3CC(C2)CC1C3)N1CCC(O)CC1,36 L/kg
4,C[C@H]1[C@@H](O)O[C@@H]2O[C@@]3(C)CC[C@H]4[C@H](C)CC[C@@H]1[C@@]24OO3 [ARTENIMOL],3 L/kg

# Test system: Plasmodium berghei
# Experiment: Antiplasmodial activity against Plasmodium berghei infected in NMRI mice (Mus musculus) assessed as mice (Mus musculus) survival days at 3 mg/kg, perorally daily once for 3 consecutive days measured after 4 days post-infection
# Assay type: functional
# Details: route oral
# Outline: (§2)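 P. berghei-infected NMRI mice, in groups of five, were dosed orally at 3 mg/kg on days +1, +2 and +3 postinfection. Parasitemia reduction, survival time and cure were scored.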
row,SMILES,Survival
1,CC(C)(N)CNC(=O)CC[C@H]1CC[C@]2(CC1)OO[C@]1(O2)C2CC3CC(C2)CC1C3.Cc1ccc(S(=O)(=O)O)cc1,24.4 days
2,CC(C)(N)CNC(=O)OC[C@H]1CC[C@]2(CC1)OO[C@]1(O2)C2CC3CC(C2)CC1C3.Cc1ccc(S(=O)(=O)O)cc1,9.8 days
3,Cc1ccc(S(=O)(=O)O)cc1.N[C@H]1CC[C@H](NC(=O)C[C@H]2CC[C@]3(CC2)OO[C@]2(O3)C3CC4CC(C3)CC2C4)CC1,22 days
4,CCN(CC)CCCC(C)Nc1ccnc2cc(Cl)ccc12 (stereo not given) [CHLOROQUINE],9.4 days
5,OC(c1cc(C(F)(F)F)nc2c(C(F)(F)F)cccc12)C1CCCCN1 (stereo not given) [MEFLOQUINE],15.8 days

# Test system: Plasmodium berghei
# Experiment: Antiplasmodial activity against Plasmodium berghei infected in NMRI mice (Mus musculus) assessed as reduction of parasitaemia level at 3 mg/kg, perorally daily once for 3 consecutive days measured after 4 days post-infection
# Assay type: functional
# Design: scale not given: the % may be the effect or the level left
# Details: route oral
# Outline: as §2
row,SMILES,Activity
1,CC(C)(N)CNC(=O)CC[C@H]1CC[C@]2(CC1)OO[C@]1(O2)C2CC3CC(C2)CC1C3.Cc1ccc(S(=O)(=O)O)cc1,>99.9%
2,CC(C)(N)CNC(=O)OC[C@H]1CC[C@]2(CC1)OO[C@]1(O2)C2CC3CC(C2)CC1C3.Cc1ccc(S(=O)(=O)O)cc1,>99.9%
3,Cc1ccc(S(=O)(=O)O)cc1.N[C@H]1CC[C@H](NC(=O)C[C@H]2CC[C@]3(CC2)OO[C@]2(O3)C3CC4CC(C3)CC2C4)CC1,>99.9%
4,OC(c1cc(C(F)(F)F)nc2c(C(F)(F)F)cccc12)C1CCCCN1 (stereo not given) [MEFLOQUINE],99%

# Test system: Plasmodium berghei
# Experiment: Antiplasmodial activity against Plasmodium berghei infected in NMRI mice (Mus musculus) assessed as curing of parasitaemia at 3 mg/kg, perorally daily once for 3 consecutive days measured after 30 days post-infection
# Assay type: functional
# Details: route oral
# Outline: as §2
row,SMILES,Activity
1,CC(C)(N)CNC(=O)CC[C@H]1CC[C@]2(CC1)OO[C@]1(O2)C2CC3CC(C2)CC1C3.Cc1ccc(S(=O)(=O)O)cc1,0%
2,CC(C)(N)CNC(=O)OC[C@H]1CC[C@]2(CC1)OO[C@]1(O2)C2CC3CC(C2)CC1C3.Cc1ccc(S(=O)(=O)O)cc1,0%
3,Cc1ccc(S(=O)(=O)O)cc1.N[C@H]1CC[C@H](NC(=O)C[C@H]2CC[C@]3(CC2)OO[C@]2(O3)C3CC4CC(C3)CC2C4)CC1,0%

# Test system: Plasmodium falciparum
# Experiment: Antimalarial activity against chloroquine-sensitive Plasmodium falciparum NF54 infected in human A+ erythrocytes assessed as [3H]hypoxanthine incorporation by semi-automated micro dilution assay
# Assay type: functional, organism-based
# Details: not given
row,SMILES,IC50
1,O=C(O)C[C@H]1CC[C@]2(CC1)OO[C@]1(O2)C2CC3CC(C2)CC1C3,45 ng/mL
2,CC(C)(N)CNC(=O)NC[C@H]1CC[C@]2(CC1)OO[C@]1(O2)C2CC3CC(C2)CC1C3.Cc1ccc(S(=O)(=O)O)cc1,3.5 ng/mL
3,CC(C)(N)Cn1nnnc1C[C@H]1CC[C@]2(CC1)OO[C@]1(O2)C2CC3CC(C2)CC1C3,1.5 ng/mL
4,Cc1ccc(S(=O)(=O)O)cc1.NC1(CNC(=O)C[C@H]2CC[C@]3(CC2)OO[C@]2(O3)C3CC4CC(C3)CC2C4)CC1,0.52 ng/mL
5,CC(C)(CN)CNC(=O)C[C@H]1CC[C@]2(CC1)OO[C@]1(O2)C2CC3CC(C2)CC1C3.CS(=O)(=O)O,0.49 ng/mL
6,CC(C)(N)CNC(=O)N[C@H]1CC[C@]2(CC1)OO[C@]1(O2)C2CC3CC(C2)CC1C3.Cc1ccc(S(=O)(=O)O)cc1,6.2 ng/mL
7,O=C(C[C@H]1CC[C@]2(CC1)OO[C@]1(O2)C2CC3CC(C2)CC1C3)N1CCN(CCO)CC1,0.9 ng/mL
8,CC(C)(N)CNC(=O)CC[C@H]1CC[C@]2(CC1)OO[C@]1(O2)C2CC3CC(C2)CC1C3.Cc1ccc(S(=O)(=O)O)cc1,0.82 ng/mL
9,CC(C)(N)CNC(=O)OC[C@H]1CC[C@]2(CC1)OO[C@]1(O2)C2CC3CC(C2)CC1C3.Cc1ccc(S(=O)(=O)O)cc1,0.36 ng/mL
10,CC(C)(N)CNC(=O)C[C@H]1CC[C@@]2(CC1)OO[C@@]1(O2)C2CC3CC(C2)CC1C3.Cc1ccc(S(=O)(=O)O)cc1,1.5 ng/mL
11,O=C(C[C@H]1CC[C@]2(CC1)OO[C@]1(O2)C2CC3CC(C2)CC1C3)N1CCC(O)CC1,0.76 ng/mL

# Test system: not listed separately
# Experiment: Plasma clearance in Sprague-Dawley rat at 2.5 to 3.5 mg/kg, iv
# Assay type: ADME, organism-based
# Design: dose 2.5-3.5 mg/kg, route intravenous
# Details: not given
# Outline: as §1
row,SMILES,clearance
1,CC(C)(N)CNC(=O)CC[C@H]1CC[C@]2(CC1)OO[C@]1(O2)C2CC3CC(C2)CC1C3.Cc1ccc(S(=O)(=O)O)cc1,134 mL/min/kg
2,CC(C)(N)CNC(=O)C[C@H]1CC[C@@]2(CC1)OO[C@@]1(O2)C2CC3CC(C2)CC1C3.Cc1ccc(S(=O)(=O)O)cc1,298 mL/min/kg
3,O=C(C[C@H]1CC[C@]2(CC1)OO[C@]1(O2)C2CC3CC(C2)CC1C3)N1CCC(O)CC1,37 mL/min/kg
4,C[C@H]1[C@@H](O)O[C@@H]2O[C@@]3(C)CC[C@H]4[C@H](C)CC[C@@H]1[C@@]24OO3 [ARTENIMOL],72 mL/min/kg

# Test system: Plasmodium falciparum
# Experiment: Antimalarial activity against chloroquine-resistant Plasmodium falciparum K1 infected in human A+ erythrocytes assessed as [3H]hypoxanthine incorporation by semiautomated micro dilution assay
# Assay type: functional, organism-based
# Details: not given
row,SMILES,IC50
1,O=C(O)C[C@H]1CC[C@]2(CC1)OO[C@]1(O2)C2CC3CC(C2)CC1C3,34 ng/mL
2,CC(C)(N)CNC(=O)NC[C@H]1CC[C@]2(CC1)OO[C@]1(O2)C2CC3CC(C2)CC1C3.Cc1ccc(S(=O)(=O)O)cc1,3.2 ng/mL
3,CC(C)(N)Cn1nnnc1C[C@H]1CC[C@]2(CC1)OO[C@]1(O2)C2CC3CC(C2)CC1C3,2.3 ng/mL
4,Cc1ccc(S(=O)(=O)O)cc1.NC1(CNC(=O)C[C@H]2CC[C@]3(CC2)OO[C@]2(O3)C3CC4CC(C3)CC2C4)CC1,0.4 ng/mL
5,CC(C)(CN)CNC(=O)C[C@H]1CC[C@]2(CC1)OO[C@]1(O2)C2CC3CC(C2)CC1C3.CS(=O)(=O)O,0.46 ng/mL
6,CC(C)(N)CNC(=O)N[C@H]1CC[C@]2(CC1)OO[C@]1(O2)C2CC3CC(C2)CC1C3.Cc1ccc(S(=O)(=O)O)cc1,8.4 ng/mL
7,O=C(C[C@H]1CC[C@]2(CC1)OO[C@]1(O2)C2CC3CC(C2)CC1C3)N1CCN(CCO)CC1,1 ng/mL
8,CC(C)(N)CNC(=O)CC[C@H]1CC[C@]2(CC1)OO[C@]1(O2)C2CC3CC(C2)CC1C3.Cc1ccc(S(=O)(=O)O)cc1,0.55 ng/mL
9,CC(C)(N)CNC(=O)OC[C@H]1CC[C@]2(CC1)OO[C@]1(O2)C2CC3CC(C2)CC1C3.Cc1ccc(S(=O)(=O)O)cc1,0.22 ng/mL
10,CC(C)(N)CNC(=O)C[C@H]1CC[C@@]2(CC1)OO[C@@]1(O2)C2CC3CC(C2)CC1C3.Cc1ccc(S(=O)(=O)O)cc1,1.7 ng/mL
11,O=C(C[C@H]1CC[C@]2(CC1)OO[C@]1(O2)C2CC3CC(C2)CC1C3)N1CCC(O)CC1,0.49 ng/mL

# Test system: not listed separately
# Experiment: Oral bioavailability in Sprague-Dawley rat
# Assay type: ADME, organism-based
# Details: in vivo
# Outline: as §1
row,SMILES,bioavailability
1,CC(C)(N)CNC(=O)CC[C@H]1CC[C@]2(CC1)OO[C@]1(O2)C2CC3CC(C2)CC1C3.Cc1ccc(S(=O)(=O)O)cc1,32%
2,CC(C)(N)CNC(=O)C[C@H]1CC[C@@]2(CC1)OO[C@@]1(O2)C2CC3CC(C2)CC1C3.Cc1ccc(S(=O)(=O)O)cc1,15%
3,O=C(C[C@H]1CC[C@]2(CC1)OO[C@]1(O2)C2CC3CC(C2)CC1C3)N1CCC(O)CC1,5%

# Test system: Plasmodium berghei
# Experiment: Antiplasmodial activity against Plasmodium berghei infected in NMRI mice (Mus musculus) assessed as reduction of parasitaemia level at 10 mg/kg, perorally administered 1 day after post-infection measured after 3 days post-infection
# Assay type: functional
# Design: scale not given: the % may be the effect or the level left
# Details: route oral
# Outline: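 Groups of five NMRI mice infected with P. berghei received a single oral dose on day 1 postinfection. Read-out was percent reduction in parasitemia on day 3 postinfection. Individual measurements differed by less than 10%.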
row,SMILES,Activity
1,O=C(O)C[C@H]1CC[C@]2(CC1)OO[C@]1(O2)C2CC3CC(C2)CC1C3,95%
2,CC(C)(N)CNC(=O)NC[C@H]1CC[C@]2(CC1)OO[C@]1(O2)C2CC3CC(C2)CC1C3.Cc1ccc(S(=O)(=O)O)cc1,97%
3,CC(C)(N)Cn1nnnc1C[C@H]1CC[C@]2(CC1)OO[C@]1(O2)C2CC3CC(C2)CC1C3,98%
4,Cc1ccc(S(=O)(=O)O)cc1.NC1(CNC(=O)C[C@H]2CC[C@]3(CC2)OO[C@]2(O3)C3CC4CC(C3)CC2C4)CC1,99.9%
5,CC(C)(CN)CNC(=O)C[C@H]1CC[C@]2(CC1)OO[C@]1(O2)C2CC3CC(C2)CC1C3.CS(=O)(=O)O,99.9%
6,CC(C)(N)CNC(=O)N[C@H]1CC[C@]2(CC1)OO[C@]1(O2)C2CC3CC(C2)CC1C3.Cc1ccc(S(=O)(=O)O)cc1,63%
7,O=C(C[C@H]1CC[C@]2(CC1)OO[C@]1(O2)C2CC3CC(C2)CC1C3)N1CCN(CCO)CC1,96%
8,CC(C)(N)CNC(=O)CC[C@H]1CC[C@]2(CC1)OO[C@]1(O2)C2CC3CC(C2)CC1C3.Cc1ccc(S(=O)(=O)O)cc1,>99.9%
9,CC(C)(N)CNC(=O)OC[C@H]1CC[C@]2(CC1)OO[C@]1(O2)C2CC3CC(C2)CC1C3.Cc1ccc(S(=O)(=O)O)cc1,>99.9%
10,CC(C)(N)CNC(=O)C[C@H]1CC[C@@]2(CC1)OO[C@@]1(O2)C2CC3CC(C2)CC1C3.Cc1ccc(S(=O)(=O)O)cc1,96%
11,Cc1ccc(S(=O)(=O)O)cc1.N[C@H]1CC[C@H](NC(=O)C[C@H]2CC[C@]3(CC2)OO[C@]2(O3)C3CC4CC(C3)CC2C4)CC1,>99.9%
12,O=C(C[C@H]1CC[C@]2(CC1)OO[C@]1(O2)C2CC3CC(C2)CC1C3)N1CCC(O)CC1,99.7%
